Experimental data: PMC5858725 (Biochemistry, 2017)
Read-outs that look alike come from different tables or passages of the source.

What was measured:
[1] = system: WT CYP3A4; experiment: Stopped flow ligand binding kinetics, WT CYP3A4; parameters: species or system human; details: for Percentage of absorbance change observed during the fast kinetic phase / Percentage of absorbance change observed during the slow kinetic phase: 40 μM ligand
[2] = target: T1, opt-WT CYP3A4 (Homo sapiens, UniProt P08684); experiment: Stopped flow ligand binding kinetics, opt-WT CYP3A4; details: for Percentage of absorbance change observed during the fast kinetic phase / Percentage of absorbance change observed during the slow kinetic phase: 40 μM ligand
[3] = target: T2, Cys-less CYP3A4 (Homo sapiens, UniProt P08684, C239T/C377A/C468S/C58A/C64M/C98A); experiment: Stopped flow ligand binding kinetics, Cys-less CYP3A4; details: for Percentage of absorbance change observed during the fast kinetic phase / Percentage of absorbance change observed during the slow kinetic phase: 40 μM ligand
[4] = target: T1, opt-WT CYP3A4
[5] = target: T2, Cys-less CYP3A4
[6] = system: WT CYP3A4; details: cited from earlier work
[7] = target: T2, Cys-less CYP3A4; experiment: BFC O-debenzylase activity in reconstituted system with CPR; type: biochemical; details: 0.1–0.6 M phosphate pH 7.4, all studied conditions; relative to WT and opt-WT
Outline: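 N-terminally truncated (Δ3–22) CYP3A4 carrying C58A/C64M/C98A/C239T/C377A/C468S, co-expressed with GroESL in E. coli C41(DE3). […] Lipid-free reconstitution with rat cytochrome P450 reductase. Substrate 7-benzyloxy(4-trifluoromethyl)coumarin, O-debenzylated to a fluorescent product that is read fluorimetrically.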

[8] = system: CPR; experiment: Kinetics of CYP3A4 reduction with CPR; type: biochemical, rat; details: anaerobic
[9] = 2 μM CYP3A4 mixed with 40 μM ligand, 0.6 M phosphate pH 7.4
[10] = CO-saturated 0.1 M phosphate pH 7.4, 1 μM CYP3A4 and CPR, 30 μM MDZ, 100 μM NADPH

Molecule: CC(C)C[C@H]1C(=O)N2CCC[C@H]2[C@]2(O)O[C@](NC(=O)[C@@H]3C=C4c5cccc6[nH]c(Br)c(c56)C[C@H]4N(C)C3)(C(C)C)C(=O)N12 [BEC, bromoergocryptine]
- Percentage of absorbance change observed during the fast kinetic phase ([1]; 0.1 M phosphate pH 7.4): 52%
- Percentage of absorbance change observed during the slow kinetic phase ([1]; 0.1 M phosphate pH 7.4): 48%
- Percentage of absorbance change observed during the fast kinetic phase ([2]; 0.1 M phosphate pH 7.4): 49%
- Percentage of absorbance change observed during the slow kinetic phase ([2]; 0.1 M phosphate pH 7.4): 51%
- Percentage of absorbance change observed during the fast kinetic phase ([3]; 0.1 M phosphate pH 7.4): 54%
- Percentage of absorbance change observed during the slow kinetic phase ([3]; 0.1 M phosphate pH 7.4): 46%
- affinity lower than WT (from Ks) [4]: 1.5–2 fold
- Kd ([4]; pH 7.4): 770 ± 140 nM
- affinity lower than WT (from Ks) [5]: 1.5–2 fold
- Kd ([5]; pH 7.4): 450 ± 60 nM
- Kd ([6]; read-out: Equilibrium Titrations, Ks, determined previously): 300 nM

Molecule: O=c1cc(C(F)(F)F)c2ccc(OCc3ccccc3)cc2o1 [BFC, 7-benzyloxy-(4-trifluoromethyl)coumarin]
- BFC oxidation (debenzylation) by Cys-less CYP3A4, faster than WT and opt-WT [7]: 6–8 fold

Molecule: Cc1ncc2n1-c1ccc(Cl)cc1C(c1ccccc1F)=NC2 [MDZ, midazolam]
- Ligand Binding Kinetics, kfast [1, 9]: 3.4 ± 0.3 s⁻¹
- Ligand Binding Kinetics, kslow [1, 9]: 0.23 ± 0.04 s⁻¹
- Percentage of absorbance change observed during the fast kinetic phase ([1]; 0.1 M phosphate pH 7.4): 70%
- Percentage of absorbance change observed during the slow kinetic phase ([1]; 0.1 M phosphate pH 7.4): 30%
- Percentage of absorbance change observed during the fast kinetic phase ([1]; 0.6 M phosphate pH 7.4): 82%
- Percentage of absorbance change observed during the slow kinetic phase ([1]; 0.6 M phosphate pH 7.4): 18%
- Ligand Binding Kinetics, kfast [2, 9]: 0.26 ± 0.03 s⁻¹
- Ligand Binding Kinetics, kslow [2, 9]: 0.027 ± 0.004 s⁻¹
- Percentage of absorbance change observed during the fast kinetic phase ([2]; 0.1 M phosphate pH 7.4): 43%
- Percentage of absorbance change observed during the slow kinetic phase ([2]; 0.1 M phosphate pH 7.4): 57%
- Percentage of absorbance change observed during the fast kinetic phase ([2]; 0.6 M phosphate pH 7.4): 49%
- Percentage of absorbance change observed during the slow kinetic phase ([2]; 0.6 M phosphate pH 7.4): 51%
- Ligand Binding Kinetics, kfast [3, 9]: 0.27 ± 0.02 s⁻¹
- Ligand Binding Kinetics, kslow [3, 9]: 0.036 ± 0.003 s⁻¹
- Percentage of absorbance change observed during the fast kinetic phase ([3]; 0.1 M phosphate pH 7.4): 40%
- Percentage of absorbance change observed during the slow kinetic phase ([3]; 0.1 M phosphate pH 7.4): 60%
- Percentage of absorbance change observed during the fast kinetic phase ([3]; 0.6 M phosphate pH 7.4): 43%
- Percentage of absorbance change observed during the slow kinetic phase ([3]; 0.6 M phosphate pH 7.4): 57%
- Kd ([6]; read-out: Equilibrium Titrations, Ks, 0.1 M phosphate, determined previously): 4800 nM
- Kd ([6]; read-out: Equilibrium Titrations, Ks, 0.6 M phosphate, determined previously): 1800 nM

Molecule: CC(C)c1nc(CN(C)C(=O)N[C@H](C(=O)N[C@@H](Cc2ccccc2)C[C@H](O)[C@H](Cc2ccccc2)NC(=O)OCc2cncs2)C(C)C)cs1 [RIT, ritonavir]
- Percentage of absorbance change observed during the fast kinetic phase ([1]; 0.1 M phosphate pH 7.4): 70%
- Percentage of absorbance change observed during the slow kinetic phase ([1]; 0.1 M phosphate pH 7.4): 30%

B1: Cys-less: C58A/C64M/C98A/C239T/C377A/C468S variant of CYP3A4 from codon-optimized synthetic gene (protein, UniProt P08684 2-503, looked up, variant C58A C64M C98A C239T C377A C468S)
Cytochrome P450 3A4: ALIPDLAMETWLLLAVSLVLLYLYGTHSHGLFKKLGIPGPTPLPFLGNILSYHKGFAMFDMEMHKKYGKVWGFYDGQQPVLAITDPDMIKTVLVKEAYSVFTNRRPFGPVGFMKSAISIAEDEEWKRLRSLLSPTFTSGKLKEMVPIIAQYGDVLVRNLRREAETGKPVTLKDVFGAYSMDVITSTSFGVNIDSLNNPQDPFVENTKKLLRFDFLDPFFLSITVFPFLIPILEVLNITVFPREVTNFLRKSVKRMKESRLEDTQKHRVDFLQLMIDSQNSKETESHKALSDLELVAQSIIFIFAGYETTSSVLSFIMYELATHPDVQQKLQEEIDAVLPNKAPPTYDTVLQMEYLDMVVNETLRLFPIAMRLERVAKKDVEINGMFIPKGVVVMIPSYALHRDPKYWTEPEKFLPERFSKKNKDNIDPYIYTPFGSGPRNCIGMRFALMNMKLALIRVLQNFSFKPSKETQIPLKLSLGGLLQPEKPVVLKVESRDGTVSGA
modifications: Δ3–22 truncation
- First Electron Transfer from CPR, kfast [8, 10]: 1.22 ± 0.03 min⁻¹
- First Electron Transfer from CPR, kslow [8, 10]: 0.22 ± 0.02 min⁻¹
- First Electron Transfer from CPR, percentage of absorbance change in the fast phase ([8]; CO-saturated 0.1 M phosphate pH 7.4, 30 μM MDZ): 64%
